This passage reports MIC and ED50 results from ChEMBL document CHEMBL1122526, “Pyridonecarboxylic acids as antibacterial agents. 4. Synthesis and antibacterial activity of 7-(3-amino-1-pyrrolidinyl)-1-ethyl-6-fluoro-1,4 -dihydro-4-oxo-1,8-naphthyridine-3-carboxylic acid and its analogues” (1984).

What all share (assay type): functional
Experiment [1] concerns Escherichia coli. Briefly: In vitro antibacterial activity against Escherichia coli NIHJ JC-2.
The test system of experiment [2] is Pseudomonas aeruginosa. Kind of experiment: in vitro antibacterial activity against Pseudomonas aeruginosa Tsuchijima.
The test system of experiment [3] is Staphylococcus aureus. Kind of experiment: In vitro for antibacterial activity against Staphylococcus aureus 209P JC-1.
Experiment [4] deals with Escherichia coli. Briefly: Compound was evaluated in vivo for oral antibacterial activity against Escherichia coli P-5101 at a dose of 9E6. The essentials:
(§1)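 Mice were given a systemic infection and then treated by the oral route. Challenge doses in cells per mouse were 5 × 10^8 for S. aureus 50774, 9 × 10^6 for E. coli P-5101 and 4 × 10^3 for P. aeruginosa 12. The protective dose is given in mg/kg.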

The subject of experiment [5] is Staphylococcus aureus. Briefly: Compound was evaluated in vivo for oral antibacterial activity against Staphylococcus aureus 50774 at a dose of 5E8. The essentials:
as §1

Experiment [6] deals with Pseudomonas aeruginosa. Kind of experiment: Compound was evaluated in vivo for oral antibacterial activity against Pseudomonas aeruginosa 12 at a dose of 4E3. The essentials:
as §1

Values after ≈ are worked out from the molar mass of the structure shown.

By MIC is commonly meant the lowest concentration that inhibits growth of the organism. A lower MIC goes with a more susceptible organism. Usually ED50 stands for the midpoint of the dose-response relation. The low end stands for greater potency, the high end for weaker potency.

As for `CCn1cc(C(=O)O)c(=O)c2cc(F)c(N3CCC(O)CC3)nc21`, the MIC stood at 3.13 µg/mL (≈ 9.33 µM) in experiment [1], 6.25 µg/mL (≈ 18.6 µM) in experiment [2] and 0.78 µg/mL (≈ 2.33 µM) in experiment [3].

As to `CCn1cc(C(=O)O)c(=O)c2cc(F)c(N3CCC(NC=O)C3)nc21` (stereo not drawn), the MIC in experiment [1] worked out at 0.78 µg/mL (≈ 2.24 µM); in experiment [2], 3.13 µg/mL (≈ 8.99 µM); in experiment [3] it was 0.78 µg/mL (≈ 2.24 µM).

Consider `CCn1cc(C(=O)O)c(=O)c2cc(F)c(N3CCC(OC=O)C3)nc21` (stereo not drawn), for which the MIC in experiment [1] amounted to 1.56 µg/mL (≈ 4.47 µM); in experiment [2], 3.13 µg/mL (≈ 8.96 µM); in experiment [3], 0.39 µg/mL (≈ 1.12 µM).

On to `CCn1cc(C(=O)O)c(=O)c2cc(F)c(N3CCC(NC)C3)nc21` (stereo not drawn), for which the MIC in experiment [1] is 0.2 µg/mL (≈ 0.598 µM); in experiment [2], 1.56 µg/mL (≈ 4.67 µM); in experiment [3] it was 0.39 µg/mL (≈ 1.17 µM). In addition, the ED50 in experiment [4] was found to be 1.4 mg/kg; in experiment [5], 4.8 mg/kg; in experiment [6] it was 6.5 mg/kg.

For `CN(C)C1CCN(c2nc3c(cc2F)c(=O)c(C(=O)O)cn3CCF)C1` (stereo not drawn), the MIC turned out to be 0.2 µg/mL (≈ 0.546 µM) in experiment [1], 6.25 µg/mL (≈ 17.1 µM) in experiment [2] and 0.78 µg/mL (≈ 2.13 µM) in experiment [3].

On to `NC1CCN(c2nc3c(cc2F)c(=O)c(C(=O)O)cn3CCF)C1` (stereo not drawn), for which the MIC was 0.1 µg/mL (≈ 0.296 µM) in experiment [1], 0.39 µg/mL (≈ 1.15 µM) in experiment [2] and 0.39 µg/mL (≈ 1.15 µM) in experiment [3]. Also, the 50% effective dose (ED50) was 2.8 mg/kg in experiment [4], 4.6 mg/kg in experiment [5] and 6.3 mg/kg in experiment [6].

For the molecule `CCn1cc(C(=O)O)c(=O)c2cc(F)c(N3CC(N)C3)nc21`, the MIC is 0.1 µg/mL (≈ 0.326 µM) in experiment [1], 0.78 µg/mL (≈ 2.55 µM) in experiment [2] and 0.78 µg/mL (≈ 2.55 µM) in experiment [3]. In addition, the median effective dose (ED50) turned out to be 4.1 mg/kg in experiment [4], 8.8 mg/kg in experiment [5] and 12.5 mg/kg in experiment [6].

In the case of `C=Cn1cc(C(=O)O)c(=O)c2cc(F)c(N3CC(N)C3)nc21`, the MIC is 0.1 µg/mL (≈ 0.329 µM) in experiment [1], 0.39 µg/mL (≈ 1.28 µM) in experiment [2] and 1.56 µg/mL (≈ 5.13 µM) in experiment [3].

In the case of `C=Cn1cc(C(=O)O)c(=O)c2cc(F)c(N3CCC(NC(C)=O)C3)nc21` (stereo not drawn), the MIC amounted to 0.78 µg/mL (≈ 2.16 µM) in experiment [1], 12.5 µg/mL (≈ 34.7 µM) in experiment [2] and 1.56 µg/mL (≈ 4.33 µM) in experiment [3].

On to `CNC1CCN(c2nc3c(cc2F)c(=O)c(C(=O)O)cn3CCF)C1` (stereo not drawn), for which the MIC in experiment [1] was 0.2 µg/mL (≈ 0.568 µM); in experiment [2], 0.78 µg/mL (≈ 2.21 µM); in experiment [3], 0.78 µg/mL (≈ 2.21 µM). Moreover, the median effective dose (ED50) in experiment [4] came out at 2.8 mg/kg; in experiment [5], 15 mg/kg; in experiment [6], 19.3 mg/kg.

Take `CCn1cc(C(=O)O)c(=O)c2cc(F)c(N3CCC(NN)C3)nc21` (stereo not drawn): the MIC in experiment [1] was 1.56 µg/mL (≈ 4.65 µM); in experiment [2], 12.5 µg/mL (≈ 37.3 µM); in experiment [3] it was 0.39 µg/mL (≈ 1.16 µM).

For the molecule `CC(=O)N(C)C1CCN(c2nc3c(cc2F)c(=O)c(C(=O)O)cn3CCF)C1` (stereo not drawn), the minimal inhibitory concentration (MIC) in experiment [1] was found to be 1.56 µg/mL (≈ 3.96 µM); in experiment [2], 25 µg/mL (≈ 63.4 µM); in experiment [3], 0.39 µg/mL (≈ 0.989 µM).

Take `CCn1cc(C(=O)O)c(=O)c2cc(F)c(N3CCC(NCC(F)(F)F)C3)nc21` (stereo not drawn): the MIC in experiment [1] stood at 1.56 µg/mL (≈ 3.88 µM); in experiment [2], 50 µg/mL (≈ 124 µM); in experiment [3], 0.78 µg/mL (≈ 1.94 µM).

`CCn1cc(C(=O)O)c(=O)c2cc(F)c(N3CCC(CNC(C)=O)CC3)nc21`: the MIC was found to be 1.56 µg/mL (≈ 4 µM) in experiment [1], 25 µg/mL (≈ 64 µM) in experiment [2] and 0.78 µg/mL (≈ 2 µM) in experiment [3].

Turning to `CCn1cc(C(=O)O)c(=O)c2cc(F)c(N3CCC(N(C)C)C3)nc21` (stereo not drawn), the figures for the MIC in experiment [1], in experiment [2] and in experiment [3] were 0.78 µg/mL (≈ 2.24 µM), 6.25 µg/mL (≈ 17.9 µM) and 1.56 µg/mL (≈ 4.48 µM), respectively.

As for `CCn1cc(C(=O)O)c(=O)c2cc(F)c(N3CCCC(N)C3)nc21` (stereo not drawn), the MIC stood at 0.78 µg/mL (≈ 2.33 µM) in experiment [1], 6.25 µg/mL (≈ 18.7 µM) in experiment [2] and 0.78 µg/mL (≈ 2.33 µM) in experiment [3].

As to `C=Cn1cc(C(=O)O)c(=O)c2cc(F)c(N3CCC(NC=O)C3)nc21` (stereo not drawn), the minimum inhibitory concentration (MIC) in experiment [1] is 0.39 µg/mL (≈ 1.13 µM); in experiment [2], 3.13 µg/mL (≈ 9.04 µM); in experiment [3] it was 0.78 µg/mL (≈ 2.25 µM).

Take `CCn1cc(C(=O)O)c(=O)c2cc(F)c(N3CCC(CN)CC3)nc21`: the MIC in experiment [1] is 1.56 µg/mL (≈ 4.48 µM); in experiment [2], 12.5 µg/mL (≈ 35.9 µM); in experiment [3], 0.39 µg/mL (≈ 1.12 µM).

In the case of `CCn1cc(C(=O)O)c(=O)c2cc(F)c(N3CC(N)C(O)C3)nc21` (stereo not drawn), the values for the MIC in experiment [1], in experiment [2] and in experiment [3] were 1.56 µg/mL (≈ 4.64 µM), 3.13 µg/mL (≈ 9.31 µM) and 1.56 µg/mL (≈ 4.64 µM), respectively.

Turning to `C=Cn1cc(C(=O)O)c(=O)c2cc(F)c(N3CCC(N)C3)nc21` (stereo not drawn), the values for the MIC in experiment [1], in experiment [2] and in experiment [3] were 0.025 µg/mL (≈ 0.0785 µM), 0.2 µg/mL (≈ 0.628 µM) and 0.2 µg/mL (≈ 0.628 µM), respectively. Further, the ED50 in experiment [4] was 0.72 mg/kg; in experiment [5] it was 1.6 mg/kg; in experiment [6], 1.6 mg/kg.

Turning to `CCn1cc(C(=O)O)c(=O)c2cc(F)c(N3CCCC(O)C3)nc21` (stereo not drawn), the MIC was determined as 3.13 µg/mL (≈ 9.33 µM) in experiment [1], 25 µg/mL (≈ 74.6 µM) in experiment [2] and 1.56 µg/mL (≈ 4.65 µM) in experiment [3].
